{
  "source": "paper PMC9083272",
  "about": "(RSC Advances, 2018)",
  "key": {"[1]": {"test": "Potentiometric titration, protonation constants", "assay_type": "physicochemical", "conditions": "I = 0.15 mol dm^−3 NaCl"}, "[2]": {"test": "Potentiometric determination of complex formation constants", "assay_type": "physicochemical", "conditions": "I = 0.15 mol dm^−3 NaCl", "procedure,_shortened": "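Test ligand in 3 × 10−3 mol dm−3 HCl with 0.15 mol dm−3 NaCl, in fresh DI water, titrated with carbonate-free 0.1 mol dm−3 NaOH. Runs: acid alone, ligand alone, and ligand plus Fe(III) at 3 × 10−3, 1.5 × 10−3 or 1 × 10−3 mol dm−3 (metal:ligand 1:1, 1:2, 1:3). Water bath ±0.1 °C, pH glass electrode, pH 2–11, triplicate. Log β refined jointly from the three ratios.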"}, "[3]": {"test": "Thermodynamic properties of iron", "assay_type": "physicochemical", "conditions": "I = 0.15 mol dm^−3 NaCl", "procedure,_shortened": "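Log β came from potentiometric titrations at 25, 37 and 40 °C in 0.15 mol dm−3 NaCl. ΔG was computed as −2.303RT log10 β. ΔH and ΔS per species were taken as the slope and intercept, respectively, of a Van't Hoff plot across the three temperatures. Units: ΔG and ΔH in kJ mol−1, ΔS in kJ mol−1 K−1.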"}, "[4]": {"conditions": "cited from earlier work"}, "[5]": {"conditions": "298.15 K and 0.05 M, ref Gergely et al. 21"}, "[6]": {"conditions": "298.15 K and 0.15 mol dm^−3 NaNO3, ref Angkawijaya et al. 22"}},
  "note": "Where two headings read alike, the source gives them in different places.",
  "data": [
    {"smiles": "NCC(=O)O", "note": "[Gly, glycine]", "values": [
      {"measurement": "pKa1", "setting": "[1]; 25 °C", "value": "2.51(7)"},
      {"measurement": "pKa2", "setting": "[1]; 25 °C", "value": "9.68(3)"},
      {"measurement": "pKa1", "setting": "[1]; 37 °C", "value": "<2"},
      {"measurement": "pKa2", "setting": "[1]; 37 °C", "value": "9.37(1)"},
      {"measurement": "pKa1", "setting": "[1]; 40 °C", "value": "<2"},
      {"measurement": "pKa2", "setting": "[1]; 40 °C", "value": "9.27(2)"},
      {"measurement": "log β", "setting": "[2]; complex [MA2H−2], 25 °C", "value": "6.54(5)"},
      {"measurement": "log β", "setting": "[2]; complex [MA2H−2], 37 °C", "value": "7.55(4)"},
      {"measurement": "log β", "setting": "[2]; complex [MA2H−2], 40 °C", "value": "8.17(8)"},
      {"measurement": "log β", "setting": "[2]; complex [MA2H−3], 25 °C", "value": "−4.65(11)"},
      {"measurement": "log β", "setting": "[2]; complex [MA2H−3], 37 °C", "value": "−2.95(5)"},
      {"measurement": "log β", "setting": "[2]; complex [MA2H−3], 40 °C", "value": "−1.57(9)"},
      {"measurement": "log β", "setting": "[2]; complex [MA2H−4], 40 °C", "value": "−11.78(10)"},
      {"measurement": "log β", "setting": "[2]; complex [MA2], 25 °C", "value": "19.10(11)"},
      {"measurement": "log β", "setting": "[2]; complex [MA2], 37 °C", "value": "19.54(10)"},
      {"measurement": "log β", "setting": "[2]; complex [MA2], 40 °C", "value": "19.72(13)"},
      {"measurement": "log β", "setting": "[2]; complex [MA3], 25 °C", "value": "27.59(9)"},
      {"measurement": "log β", "setting": "[2]; complex [MA3], 37 °C", "value": "28.35(3)"},
      {"measurement": "log β", "setting": "[2]; complex [MA3], 40 °C", "value": "28.49(14)"},
      {"measurement": "log β", "setting": "[2]; complex [MAH−1], 25 °C", "value": "6.21(2)"},
      {"measurement": "log β", "setting": "[2]; complex [MAH−1], 37 °C", "value": "6.63(2)"},
      {"measurement": "log β", "setting": "[2]; complex [MAH−1], 40 °C", "value": "6.75(5)"},
      {"measurement": "log β", "setting": "[2]; complex [MAH−2], 25 °C", "value": "2.32(2)"},
      {"measurement": "log β", "setting": "[2]; complex [MAH−2], 37 °C", "value": "3.34(3)"},
      {"measurement": "log β", "setting": "[2]; complex [MAH−2], 40 °C", "value": "3.78(8)"},
      {"measurement": "log β", "setting": "[2]; complex [MA], 25 °C", "value": "9.17(6)"},
      {"measurement": "log β", "setting": "[2]; complex [MA], 37 °C", "value": "9.59(3)"},
      {"measurement": "log β", "setting": "[2]; complex [MA], 40 °C", "value": "9.89(11)"},
      {"measurement": "−ΔG", "setting": "[3]; complex [MA2H−2], 25 °C", "value": 8.927, "unit": "kcal/mol"},
      {"measurement": "−ΔG", "setting": "[3]; complex [MA2H−2], 37 °C", "value": 10.71, "unit": "kcal/mol"},
      {"measurement": "−ΔG", "setting": "[3]; complex [MA2H−2], 40 °C", "value": 11.71, "unit": "kcal/mol"},
      {"measurement": "ΔH", "setting": "[3]; complex [MA2H−2]", "value": 43.332, "unit": "kcal/mol"},
      {"measurement": "ΔS", "setting": "[3]; complex [MA2H−2]", "value": "−0.73", "unit": "kJ mol^−1 K^−1"},
      {"measurement": "−ΔG", "setting": "[3]; complex [MA2H−3], 25 °C", "value": -6.341, "unit": "kcal/mol"},
      {"measurement": "−ΔG", "setting": "[3]; complex [MA2H−3], 37 °C", "value": -4.185, "unit": "kcal/mol"},
      {"measurement": "−ΔG", "setting": "[3]; complex [MA2H−3], 40 °C", "value": -2.25, "unit": "kcal/mol"},
      {"measurement": "ΔH", "setting": "[3]; complex [MA2H−3]", "value": 79.802, "unit": "kcal/mol"},
      {"measurement": "ΔS", "setting": "[3]; complex [MA2H−3]", "value": "−1.20", "unit": "kJ mol^−1 K^−1"},
      {"measurement": "−ΔG", "setting": "[3]; complex [MA2], 25 °C", "value": 26.104, "unit": "kcal/mol"},
      {"measurement": "−ΔG", "setting": "[3]; complex [MA2], 37 °C", "value": 27.727, "unit": "kcal/mol"},
      {"measurement": "−ΔG", "setting": "[3]; complex [MA2], 40 °C", "value": 28.265, "unit": "kcal/mol"},
      {"measurement": "ΔH", "setting": "[3]; complex [MA2]", "value": 16.12, "unit": "kcal/mol"},
      {"measurement": "ΔS", "setting": "[3]; complex [MA2]", "value": "−0.59", "unit": "kJ mol^−1 K^−1"},
      {"measurement": "−ΔG", "setting": "[3]; complex [MA3], 25 °C", "value": 37.639, "unit": "kcal/mol"},
      {"measurement": "−ΔG", "setting": "[3]; complex [MA3], 37 °C", "value": 40.244, "unit": "kcal/mol"},
      {"measurement": "−ΔG", "setting": "[3]; complex [MA3], 40 °C", "value": 40.827, "unit": "kcal/mol"},
      {"measurement": "ΔH", "setting": "[3]; complex [MA3]", "value": 26.109, "unit": "kcal/mol"},
      {"measurement": "ΔS", "setting": "[3]; complex [MA3]", "value": "−0.89", "unit": "kJ mol^−1 K^−1"},
      {"measurement": "−ΔG", "setting": "[3]; complex [MAH−1], 25 °C", "value": 8.475, "unit": "kcal/mol"},
      {"measurement": "−ΔG", "setting": "[3]; complex [MAH−1], 37 °C", "value": 9.405, "unit": "kcal/mol"},
      {"measurement": "−ΔG", "setting": "[3]; complex [MAH−1], 40 °C", "value": 9.68, "unit": "kcal/mol"},
      {"measurement": "ΔH", "setting": "[3]; complex [MAH−1]", "value": 15.23, "unit": "kcal/mol"},
      {"measurement": "ΔS", "setting": "[3]; complex [MAH−1]", "value": "−0.33", "unit": "kJ mol^−1 K^−1"},
      {"measurement": "−ΔG", "setting": "[3]; complex [MAH−2], 25 °C", "value": 3.172, "unit": "kcal/mol"},
      {"measurement": "−ΔG", "setting": "[3]; complex [MAH−2], 37 °C", "value": 4.739, "unit": "kcal/mol"},
      {"measurement": "−ΔG", "setting": "[3]; complex [MAH−2], 40 °C", "value": 5.416, "unit": "kcal/mol"},
      {"measurement": "ΔH", "setting": "[3]; complex [MAH−2]", "value": 39.888, "unit": "kcal/mol"},
      {"measurement": "ΔS", "setting": "[3]; complex [MAH−2]", "value": "−0.60", "unit": "kJ mol^−1 K^−1"},
      {"measurement": "−ΔG", "setting": "[3]; complex [MA], 25 °C", "value": 12.51, "unit": "kcal/mol"},
      {"measurement": "−ΔG", "setting": "[3]; complex [MA], 37 °C", "value": 13.61, "unit": "kcal/mol"},
      {"measurement": "−ΔG", "setting": "[3]; complex [MA], 40 °C", "value": 14.18, "unit": "kcal/mol"},
      {"measurement": "ΔH", "setting": "[3]; complex [MA]", "value": 19.01, "unit": "kcal/mol"},
      {"measurement": "ΔS", "setting": "[3]; complex [MA]", "value": "−0.44", "unit": "kJ mol^−1 K^−1"},
      {"measurement": "pKa1", "setting": "[4]; [5]", "value": 2.33},
      {"measurement": "pKa2", "setting": "[4]; [5]", "value": 9.61},
      {"measurement": "pKa1", "setting": "[4]; [6]", "value": 2.32},
      {"measurement": "pKa2", "setting": "[4]; [6]", "value": 9.62}
    ]},
    {"smiles": "O=C(O)[C@@H]1CCCN1", "note": "[Pro, reference compound]", "values": [
      {"measurement": "pKa1", "setting": "[4]; ref Zhu et al. 23", "value": 1.99}
    ]}
  ]
}
